Experimental data reported in ChEMBL document CHEMBL1147643 (J Med Chem, 2006).
Positions count from the first letter of the chain named. Active and inactive are the calls of the source. No cut-off for these calls is given here.

How the values were obtained:
Adenosine receptor A3 [1] = target: T1, Adenosine receptor A3 (Homo sapiens, UniProt P0DMS8); test: Displacement of [125I]I-AB-MECA from wild type adenosine A3 receptor expressed in COS7 cells; assay type: cell-based, COS-7
T1 sequence (P0DMS8 whole entry): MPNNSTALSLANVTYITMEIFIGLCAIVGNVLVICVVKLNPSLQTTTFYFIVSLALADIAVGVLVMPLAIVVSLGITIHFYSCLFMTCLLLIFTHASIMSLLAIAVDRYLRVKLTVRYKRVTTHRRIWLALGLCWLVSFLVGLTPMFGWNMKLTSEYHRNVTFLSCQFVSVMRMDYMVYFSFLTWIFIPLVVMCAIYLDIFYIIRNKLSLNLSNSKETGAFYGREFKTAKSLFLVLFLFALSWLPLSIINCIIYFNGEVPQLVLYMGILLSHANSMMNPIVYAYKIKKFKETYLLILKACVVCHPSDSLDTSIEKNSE

[2] = tested on: T2, Adenosine receptor A3 (Homo sapiens), P0DMS8 [H272E]; test: (§1) Activity against human adenosine A3 receptor H272E mutant expressed in COS7 cells as measured by accumulation of inositol phosphate by PLC assay; assay type: functional, cell-based; conditions: COS-7
T2 sequence (whole entry): T1 sequence (P0DMS8 whole entry) with H272E

Adenosine receptor A3 [3] = target: T3, Adenosine receptor A3 (Homo sapiens, UniProt P0DMS8, H272E); test: Displacement of [125I]I-AB-MECA from human adenosine A3 receptor H272E mutant expressed in COS7 cells; assay type: cell-based, COS-7
Adenosine receptor A3 [4] = target: Adenosine receptor A3 (Homo sapiens, UniProt P0DMS8, T94A); test: Displacement of [125I]I-AB-MECA from human adenosine A3 receptor T94A mutant expressed in COS7 cells; assay type: cell-based, COS-7
How it was run: (§2)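 Receptor cDNA, wild-type or mutant with mutations confirmed by sequencing, transiently transfected into COS-7 cells with Lipofectamine 2000. […] Displacement of agonist radioligand [125I]I-AB-MECA measured; Ki values derived.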

[5] = target: T4, Adenosine receptor A3 (Homo sapiens) (UniProt P0DMS8); test: Activity against human wild type adenosine A3 receptor expressed in COS7 cells as measured by accumulation of inositol phosphate by PLC assay; assay type: functional, cell-based; conditions: COS-7
T4 sequence (whole entry): T1 sequence (P0DMS8 whole entry)

Adenosine receptor A3 [6] = target: Adenosine receptor A3 (Homo sapiens, UniProt P0DMS8, T94E); test: Displacement of [125I]I-AB-MECA from human adenosine A3 receptor T94E mutant expressed in COS7 cells; assay type: cell-based, COS-7; how it was run: as §2
Adenosine receptor A3 [7] = target: Adenosine receptor A3 (Homo sapiens, UniProt P0DMS8, H272D); test: Displacement of [125I]I-AB-MECA from human adenosine A3 receptor H272D mutant expressed in COS7 cells; assay type: cell-based, COS-7; how it was run: as §2
[8] = target: T4, Adenosine receptor A3 (Homo sapiens); test: Inhibition of [125I]I-AB-MECA binding to wild type adenosine A3 receptor expressed in COS7 cells at 10 uM; assay type: cell-based; conditions: COS-7
[9] = tested on: T2, Adenosine receptor A3 (Homo sapiens), P0DMS8 [H272E]; test: Inhibition of [125I]I-AB-MECA binding to human adenosine A3 receptor H272E mutant expressed in COS7 cells at 10 uM; assay type: cell-based; conditions: COS-7
[10] = target: T5, Adenosine receptor A1 (Homo sapiens) (UniProt P30542); test: Inhibition of human adenosine A1 receptor expressed in CHO cells at 10 uM; assay type: cell-based
T5 sequence (whole entry): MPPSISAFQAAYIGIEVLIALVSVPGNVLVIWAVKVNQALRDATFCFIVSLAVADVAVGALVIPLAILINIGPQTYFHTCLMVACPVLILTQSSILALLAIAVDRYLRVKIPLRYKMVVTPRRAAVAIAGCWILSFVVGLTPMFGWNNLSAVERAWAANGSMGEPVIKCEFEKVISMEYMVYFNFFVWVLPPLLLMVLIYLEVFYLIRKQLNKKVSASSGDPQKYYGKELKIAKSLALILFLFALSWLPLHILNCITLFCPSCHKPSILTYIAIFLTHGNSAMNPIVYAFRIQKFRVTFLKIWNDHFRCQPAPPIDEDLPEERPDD

[11] = target: Adenosine receptor A2a (Homo sapiens) (UniProt P29274); test: Inhibition of human adenosine A2A receptor expressed in CHO cells at 10 uM; assay type: cell-based
Adenosine receptor A3 [12] = target: T3, Adenosine receptor A3; test: as §1; assay type: functional, cell-based, COS-7
Adenosine receptor A3 [13] = target: Adenosine receptor A3 (Homo sapiens, UniProt P0DMS8, Q167E); test: Displacement of [125I]I-AB-MECA from human adenosine A3 receptor Q167E mutant expressed in COS7 cells; assay type: cell-based, COS-7; how it was run: as §2
[14] = target: T6, Adenosine receptor A2b (Homo sapiens) (UniProt P29275); test: Activity against adenosine A2B receptor expressed in CHO cells by stimulation of cAMP production at 10 uM; assay type: functional, cell-based
T6 sequence (whole entry): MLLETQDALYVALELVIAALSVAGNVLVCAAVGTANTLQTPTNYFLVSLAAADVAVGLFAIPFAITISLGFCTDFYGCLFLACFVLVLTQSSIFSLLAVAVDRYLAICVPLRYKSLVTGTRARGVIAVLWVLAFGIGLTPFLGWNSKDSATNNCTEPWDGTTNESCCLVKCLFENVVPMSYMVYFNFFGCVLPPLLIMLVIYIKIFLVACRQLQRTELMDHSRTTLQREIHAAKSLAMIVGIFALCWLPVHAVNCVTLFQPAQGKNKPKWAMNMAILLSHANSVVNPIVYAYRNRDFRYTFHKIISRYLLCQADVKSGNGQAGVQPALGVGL

Sequence of Adenosine receptor A3 (Homo sapiens, UniProt P0DMS8, H272D) (P0DMS8 whole entry H272D): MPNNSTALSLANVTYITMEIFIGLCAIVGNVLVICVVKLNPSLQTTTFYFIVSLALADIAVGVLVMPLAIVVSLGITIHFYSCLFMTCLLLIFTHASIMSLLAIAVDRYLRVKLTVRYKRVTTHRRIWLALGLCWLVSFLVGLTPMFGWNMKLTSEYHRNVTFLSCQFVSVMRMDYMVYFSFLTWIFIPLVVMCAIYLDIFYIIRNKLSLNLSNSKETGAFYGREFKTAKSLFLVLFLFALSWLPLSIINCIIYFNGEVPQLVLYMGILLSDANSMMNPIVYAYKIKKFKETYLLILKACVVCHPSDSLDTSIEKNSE
Sequence of Adenosine receptor A3 (Homo sapiens, UniProt P0DMS8, Q167E) (P0DMS8 whole entry Q167E): as the sequence (P0DMS8 whole entry H272D) above, with Q167E, D272H counted along it
Sequence of Adenosine receptor A2a (Homo sapiens) (P29274 whole entry): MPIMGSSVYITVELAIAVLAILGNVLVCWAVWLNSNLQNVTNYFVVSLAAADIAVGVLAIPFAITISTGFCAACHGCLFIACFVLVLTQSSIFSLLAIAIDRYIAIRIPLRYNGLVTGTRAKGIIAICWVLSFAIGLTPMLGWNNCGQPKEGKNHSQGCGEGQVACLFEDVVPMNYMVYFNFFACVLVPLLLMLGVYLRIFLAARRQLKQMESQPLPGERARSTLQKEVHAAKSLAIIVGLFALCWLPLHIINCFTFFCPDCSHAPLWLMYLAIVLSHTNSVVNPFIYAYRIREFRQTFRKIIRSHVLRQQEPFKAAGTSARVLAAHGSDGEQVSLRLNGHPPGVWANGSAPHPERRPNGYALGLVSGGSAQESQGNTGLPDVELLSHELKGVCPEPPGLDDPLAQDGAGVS
T3 sequence (P0DMS8 whole entry H272E): as the sequence (P0DMS8 whole entry H272D) above, with D272E counted along it
Sequence of Adenosine receptor A3 (Homo sapiens, UniProt P0DMS8, T94A) (P0DMS8 whole entry T94A): as the sequence (P0DMS8 whole entry H272D) above, with T94A, D272H counted along it
Sequence of Adenosine receptor A3 (Homo sapiens, UniProt P0DMS8, T94E) (P0DMS8 whole entry T94E): as the sequence (P0DMS8 whole entry H272D) above, with T94E, D272H counted along it

SMILES	Ki (Adenosine receptor A3 [1]) [nM]	Activity [2]	Ki (Adenosine receptor A3 [3]) [nM]	Ki (Adenosine receptor A3 [4]) [µM]	Activity [5]	Ki (Adenosine receptor A3 [6]) [nM]	Ki (Adenosine receptor A3 [7]) [nM]	inhibition [8] [%]	inhibition [9] [%]	inhibition [10] [%]	inhibition [11] [%]	EC50 (Adenosine receptor A3 [12]) [nM]	Ki (Adenosine receptor A3 [13]) [µM]	Activity [14]
CNC(=O)[C@H]1O[C@@H](n2cnc3c(NCc4cccc(I)c4)ncnc32)[C@H](O)[C@@H]1N=[N+]=[N-]	2260	inactive	186	1.37	inactive	2000	140	–	–	–	–	–	–	–
NC[C@H]1[C@@H](O)[C@H](n2cnc3c(N)ncnc32)O[C@@H]1CO	–	–	–	–	–	–	–	3	2	–	–	–	–	–
CNC(=O)[C@H]1O[C@@H](n2cnc3c(NC)ncnc32)[C@H](O)[C@@H]1NC(N)=O	–	–	–	–	–	–	–	7	7	< 10	< 10	–	–	–
NC(=O)N[C@H]1[C@@H](O)[C@H](n2cnc3c(NCc4cccc(I)c4)ncnc32)O[C@@H]1CO	> 10000	–	220	> 10	–	> 10000	470	9	–	< 10	< 10	180	> 100	inactive
CC(=O)NC[C@H]1[C@@H](O)[C@H](n2cnc3c(NCc4cccc(I)c4)ncnc32)O[C@@H]1CO	> 10000	–	700	> 10	–	> 10000	1000	15	–	–	–	–	> 10	–
NC(=O)N[C@H]1[C@@H](O)[C@H](n2cnc3c(NCc4cccc(I)c4)nc(Cl)nc32)O[C@@H]1CO	–	–	200	–	–	–	–	47	–	34	< 10	–	–	–
CNC(=O)[C@H]1O[C@@H](n2cnc3c(NCc4cccc(I)c4)ncnc32)[C@H](O)[C@@H]1NC(N)=O	–	–	2700	–	–	–	–	5	–	< 10	< 10	–	–	–
COc1ccc(Cl)cc1CNc1ncnc2c1ncn2[C@@H]1O[C@H](CO)[C@@H](CN)[C@H]1O	13800	–	709	9.8	–	> 10000	2000	–	–	–	–	–	> 10	–
NC[C@H]1[C@@H](O)[C@H](n2cnc3c(NCc4cccc(I)c4)ncnc32)O[C@@H]1CO	9500	–	610	10.7	–	10000	850	–	–	–	–	–	> 10	–
CNC(=O)[C@H]1O[C@@H](n2cnc3c(NCc4cccc(I)c4)ncnc32)[C@H](O)[C@@H]1CN	137	–	185	0.12	–	110	120	–	–	–	–	–	0.57	–
CNC(=O)[C@H]1O[C@@H](n2cnc3c(NCc4cc(Cl)ccc4OC)ncnc32)[C@H](O)[C@@H]1CN	557	–	592	–	–	850	390	–	–	–	–	–	7.2	–
CNc1ncnc2c1ncn2[C@@H]1O[C@H](CO)[C@@H](NC(N)=O)[C@H]1O	–	–	–	–	–	–	–	3	30	< 10	< 10	–	–	–
NNC(=O)[C@H]1O[C@@H](n2cnc3c(N)ncnc32)[C@H](O)[C@@H]1O	1500	–	> 10000	–	–	–	–	–	–	–	–	–	–	–
[N-]=[N+]=NC[C@H]1S[C@@H](n2cnc3c(NCc4cccc(I)c4)ncnc32)[C@H](O)[C@@H]1O	22	inactive	230	–	inactive	–	–	–	–	–	–	–	–	–
